According to ChEMBL document CHEMBL5316289, “Structure-Based Rational Design of Small α-Helical Peptides with Broad-Spectrum Activity against Multidrug-Resistant Pathogens” (J Med Chem, 2023):
The source made the active and inactive calls. The calls are words filed in the database; no cut-off is given here.

Experiments:
[1] = test system: HepaRG; assay: Antiproliferative activity human HepaRG cells assessed as reduction in cell viability at 50 ug/ml incubated for 24 hrs by MTS assay; format: functional; conditions: dose 50 µg/ml
Summary of the method: (§1)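 Cells seeded at 10,000 per well 24 h before treatment. Media: MRC-5 and HEK293 in DMEM with 10% FBS; HepaRG in William's E with GlutaMAX; HEKa in Dermal Cell Basal medium plus keratinocyte growth kit. Peptide at 10–250 μg/mL in triplicate for 24 h, 37 °C, 5% CO2. MTS added for 2 h, then A490 read. Survival is blank-corrected OD as % of untreated control.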

[2] = test system: Cell membrane; assay: Disruption of cell membrane in Escherichia coli ATCC BAA-2452 assessed as cell membrane perturbation at 4 times of MIC measured after 1 hrs by PI and DAPI double staining based fluorescence microscopic analysis
Summary of the method: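 Mid-log E. coli ATCC BAA-2452 was washed three times in PBS (10 mM, pH 7.3). Cells at 10^7 CFU/mL were exposed to agent at MIC or 4× MIC for 1 h, then pelleted at 3000g and washed. Staining was PI for 15 min, then DAPI for 15 min, both at 37 °C in the dark. Untreated cells were processed alike. Imaged by fluorescence microscopy with 60× oil objective.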

[3] = test system: HEK293; assay: Antiproliferative activity human HEK293 cells assessed as reduction in cell viability at 250 ug/ml incubated for 24 hrs by MTS assay; format: functional; conditions: dose 250 µg/ml; summary of the method: as §1
[4] = test system: HepaRG; assay: Antiproliferative activity human HepaRG cells assessed as reduction in cell viability at 250 ug/ml incubated for 24 hrs by MTS assay; format: functional; conditions: dose 250 µg/ml; summary of the method: as §1
[5] = test system: Staphylococcus aureus; assay: Bactericidal activity against methicillin resistant Staphylococcus aureus ATCC BAA 1556 assessed as inhibition of bacterial growth at MIC incubated for 4 hrs by Time kill assay; format: functional
Summary of the method: (§2)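 Aliquots taken every 30 min for 4 h and plated on agar for viable colony counts. Two independent experiments in triplicate.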

[6] = test system: Cell membrane; assay: Induction of membrane disruption in bacterial inner membrane mimic DOPC/DOPG (7:3) large unilamellar vesicles assessed as induction of dye leakage measured upto 100 mins by calcein dye based analysis; format: subcellular; conditions: dose 5-50 µg/ml
Summary of the method: (§3)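 LUVs loaded with calcein: DOPC/DOPG 7:3 w/w (bacterial mimic) or DOPC/cholesterol 10:1 w/w (mammalian mimic). Mixed 1:1 by volume with peptide at 5, 10, 20, 30 or 50 μg/mL. Fluorescence (ex 490/em 520 nm) read every 10 min for 100 min. Leakage expressed relative to 10% Triton X-100 lysis (100%), after subtracting liposome background. Triplicate.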

[7] = test system: MRC5; assay: Antiproliferative activity human MRC5 cells assessed as reduction in cell viability at 50 ug/ml incubated for 24 hrs by MTS assay; format: functional; conditions: dose 50 µg/ml; summary of the method: as §1
[8] = test system: Escherichia coli; assay: Antibacterial activity against Escherichia coli ATCC 25922 assessed as fold increase in MIC incubated for 24 hrs in presence of K+ ions by CLSI based broth microdilution method; format: functional
Summary of the method: (§4)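 E. coli MICs by CLSI broth microdilution in cation-adjusted Mueller Hinton broth. […] Inoculum was 10^6 CFU/mL with 2-fold serial peptide dilutions, incubated 24 h at 37 °C. MIC is the lowest concentration inhibiting growth. Three independent assays, each in triplicate.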

[9] = test system: Cell membrane; assay: Disruption of cell membrane in methicillin resistant Staphylococcus aureus ATCC BAA 1556 assessed as cell membrane perturbation at 4 times of MIC measured after 1 hrs by DAPI and PI double staining based fluorescence microscopic analysis
Summary of the method: (§5)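 Mid-log cells washed in PBS (10 mM, pH 7.3), 10^7 CFU/mL, treated at MIC and 4× MIC for 1 h. Pelleted and washed, then stained with PI for 15 min at 37 °C in the dark, then DAPI for 15 min at 37 °C in the dark. Untreated controls. Imaged by fluorescence microscopy, 60× oil objective.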

[10] = test system: Cell membrane; assay: Induction of membrane disruption in bacterial inner membrane mimic DOPC/DOPG (7:3) large unilamellar vesicles assessed as induction of dye leakage at 50 ug/ml measured after 100 mins by calcein dye based analysis; format: subcellular; conditions: dose 50.0 µg/ml; summary of the method: as §3
[11] = test system: Staphylococcus aureus; assay: Antibacterial activity against methicillin resistant Staphylococcus aureus ATCC BAA 1556 assessed as fold increase in MIC incubated for 24 hrs in presence of K+ ions by CLSI based broth microdilution method; format: functional
Summary of the method: (§6)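 CLSI broth microdilution. Overnight cultures diluted in cation-adjusted Mueller Hinton broth to 10^6 CFU/mL, mixed 1:1 with 2-fold serial peptide dilutions, 24 h at 37 °C. […] MIC is the lowest concentration inhibiting growth. Three independent assays in triplicate.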

[12] = test system: Staphylococcus aureus; assay: Antibacterial activity against methicillin resistant Staphylococcus aureus ATCC BAA 1556 assessed as fold increase in MIC incubated for 24 hrs in presence of Ca2+ ions by CLSI based broth microdilution method; format: functional; summary of the method: as §6
[13] = test system: Cell membrane; assay: Disruption of cell membrane in methicillin resistant Staphylococcus aureus ATCC BAA 1556 assessed as cell membrane perturbation measured after 1 hrs by DAPI and PI double staining based fluorescence microscopic analysis; format: subcellular; summary of the method: as §5
[14] = test system: Staphylococcus aureus; assay: Bactericidal activity against methicillin resistant Staphylococcus aureus ATCC BAA 1556 assessed as inhibition of bacterial growth at MIC to 4 times of MIC by Time kill assay; format: functional, organism-based; conditions: time 4.0 hrs, TDE = time-dependent effect; summary of the method: as §2
[15] = test system: Escherichia coli; assay: Antibacterial activity against Escherichia coli ATCC 25922 assessed as fold increase in MIC incubated for 24 hrs in presence of Ca2+ ions by CLSI based broth microdilution method; format: functional; summary of the method: as §4
[16] = test system: Escherichia coli; assay: Bactericidal activity against […] Escherichia coli ATCC BAA 2452 assessed as inhibition of bacterial growth at MIC to 4 times of MIC by Time kill assay; format: functional, organism-based; conditions: time 4.0 hrs, TDE = time-dependent effect; summary of the method: as §2
[17] = test system: Staphylococcus aureus; assay: Antibacterial activity against methicillin resistant Staphylococcus aureus ATCC BAA 1556 assessed as fold increase in MIC incubated for 24 hrs in presence of Mg2+ ions by CLSI based broth microdilution method; format: functional; summary of the method: as §6
[18] = test system: Staphylococcus aureus; assay: Antibacterial activity against methicillin resistant Staphylococcus aureus ATCC BAA 1556 assessed as fold increase in MIC incubated for 24 hrs in presence of NH4+ ions by CLSI based broth microdilution method; format: functional; summary of the method: as §6
[19] = test system: Cell membrane; assay: Disruption of cell membrane in methicillin resistant Staphylococcus aureus ATCC BAA 1556 assessed as increase in PI fluorescence intensity measured after 1 hrs by PI staining based flow cytometric analysis; format: subcellular
Summary of the method: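 Mid-log cells grown in Mueller Hinton broth, washed in 10 mM Tris pH 7.4, 10^7 CFU/mL, treated at MIC and 4× MIC for 1 h. Pelleted, washed, PI-stained for 15 min at 37 °C in the dark, then counted by flow cytometry for % PI-positive cells. PBS-treated cells as negative control, 10% Triton X-100 as positive control. Run in triplicate; two-tailed unpaired t-test.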

[20] = test system: Cell membrane; assay: Induction of membrane disruption in bacterial inner membrane mimic DOPC/DOPG (7:3) large unilamellar vesicles assessed as induction of dye leakage at 5 ug/ml measured after 100 mins by calcein dye based analysis; format: subcellular; conditions: dose 5.0 µg/ml; summary of the method: as §3
[21] = test system: Escherichia coli; assay: Antibacterial activity against Escherichia coli ATCC 25922 assessed as fold increase in MIC incubated for 24 hrs in presence of NH4+ ions by CLSI based broth microdilution method; format: functional; summary of the method: as §4

Substance	Activity [1] [%]	Activity [2]	Activity [3] [%]	Activity [4] [%]	inhibition (INH) [5] [%]	Activity [6]	Activity [7] [%]	fold change (FC) [8]	Activity [9]	Activity [10] [%]	fold change (FC) [11]	fold change (FC) [12]	Activity [13]	inhibition [14]	fold change (FC) [15]	inhibition [16]	fold change (FC) [17]	fold change (FC) [18]	Activity [19]	Activity [20] [%]	also measured
H-KWLKKWLKWWKK-NH2	>75	Active	>60	>60	75	Dose-Dependent Effect	>75	2	Active	80	2	2	Dose-Dependent Effect	Tde	2	Tde	2	2	Dose-Dependent Effect	30	fold change (FC) [21]: 2
H-RWLRRWLRWWRR-NH2	<60	Active	<30	<30	75	Dose-Dependent Effect	<60	2	Active	80	2	2	Dose-Dependent Effect	Tde	2	Tde	2	2	Dose-Dependent Effect	30	fold change (FC) [21]: 2
